Measured values gathered from unrelated publications.
Compare with care: the assays were run in different laboratories.
Target: Serine/threonine-protein kinase Nek3 (NEK3, Homo sapiens, UniProt P51956)
Residues used in one study (P51956 1-506): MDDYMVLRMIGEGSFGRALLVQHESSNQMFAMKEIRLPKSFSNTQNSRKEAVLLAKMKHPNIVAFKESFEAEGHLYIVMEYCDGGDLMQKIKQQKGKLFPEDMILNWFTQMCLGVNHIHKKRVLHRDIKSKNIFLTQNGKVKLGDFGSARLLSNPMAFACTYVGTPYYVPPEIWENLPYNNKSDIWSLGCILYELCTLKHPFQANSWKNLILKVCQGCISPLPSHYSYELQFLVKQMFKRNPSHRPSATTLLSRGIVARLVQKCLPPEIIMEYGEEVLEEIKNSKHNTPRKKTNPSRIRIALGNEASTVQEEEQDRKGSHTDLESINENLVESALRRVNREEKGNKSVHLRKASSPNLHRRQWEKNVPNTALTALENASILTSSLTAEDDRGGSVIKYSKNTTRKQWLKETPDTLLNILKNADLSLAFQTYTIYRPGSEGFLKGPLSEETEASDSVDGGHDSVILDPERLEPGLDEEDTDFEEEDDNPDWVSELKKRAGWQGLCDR

| SMILES | observed | method | concentration | remaining binding [%] |
| --- | --- | --- | --- | --- |
| CNC(=O)[C@@H]1CC[C@@H](n2c(-c3ccc4cnccc4c3)nc3ccc(C(=O)NCc4cccc(C(N)=O)c4)cc32)C1 | binding | competition with immobilised ligand | 1 µM | 61 |
| N#CC1(c2ccccn2)CCN(Cc2cc(C(=O)N3CCCC3)c(=O)n3ccccc23)CC1 | cell-free assay | competition with immobilised ligand | 1 µM | 83 |
| CN(c1nccc(-c2cnn3ncccc23)n1)C1CC1 | binding |  | 1 µM | 87 |
| Cc1nccc(COC(=O)N2C[C@@H]3[C@@H](CNC(=O)c4ccc5[nH]nnc5c4)[C@@H]3C2)n1 | cell-free assay | competition with immobilised ligand | 1 µM | 100 |
| C[C@@H]1CCN(c2nccc(-c3cnn4ncccc34)n2)C1 | binding |  | 1 µM | 81 |
| Cc1cnc(Nc2ccc(C(=O)N3CCC(N4CCCC4)CC3)cc2)nc1-c1cc2ccccc2s1 | binding | competition with immobilised ligand | 1 µM | 2.4 |
| CCOCCn1cc(C(=O)Nc2ccc(-n3nc(-c4cccnc4)cc3C(F)(F)F)cn2)ccc1=O | cell-free assay | competition with immobilised ligand | 1 µM | 100 |
| c1cncc(-c2cccc(Nc3nccc(NC4CCCCC4)n3)c2)c1 | binding | competition with immobilised ligand | 10 µM | 56 |
| O=C(Nc1cnc(Oc2ccc(F)cc2)nc1)N1CCc2ncccc2[C@@H]1c1ccc(F)cc1 | cell-free assay | competition with immobilised ligand | 1 µM | 67 |
| O=C(Nc1c[nH]nc1C(=O)NC1CCNCC1)c1cc(F)cc(F)c1 | binding | competition with immobilised ligand | 1 µM | 100 |
| O=C(NCCCN1CCOCC1)c1ccc(Nc2nccc(-c3cc4ccccc4s3)n2)cc1 | binding | competition with immobilised ligand | 1 µM | 2.7 |
| N[C@@H]1CCN(c2nccc(-c3cnn4ncccc34)n2)C1 | binding |  | 1 µM | 95 |
| CCN1CCN(Cc2ccc(C(=O)Nc3ccc(C)c(Oc4ccc5c(c4)CC(=O)N5)c3)cc2C(F)(F)F)CC1 | binding | competition with immobilised ligand | 1 µM | 100 |
| C=CC(=O)N1CCC(C(=O)NCC(=O)N2CCN(c3nc(-c4cnc(N)nc4C(F)F)nc(N4CCOCC4)n3)CC2)CC1 | binding | competition with immobilised ligand | 1 µM | 51 |
| O=C(NCc1ncc(C(F)(F)F)cc1Cl)c1ccc2c(c1)C1(CCS(=O)(=O)CC1)[C@H](C1CC1)N2S(=O)(=O)c1ccc(F)cc1 | cell-free assay | competition with immobilised ligand | 1 µM | 100 |
| CN(CCCC(F)(F)F)c1nccc(-c2cnn3ncccc23)n1 | binding |  | 1 µM | 100 |
| O=C(c1ccc(Nc2ncc(Cl)c(-c3ccc(Cl)s3)n2)cc1)N1CCC(N2CCCC2)CC1 | binding | competition with immobilised ligand | 1 µM | 0.45 |
| F[C@@H]1CCN(c2nccc(-c3cnn4ncccc34)n2)C1 | binding |  | 1 µM | 90 |
| O=C(O)[C@@H]1[C@@H](Cn2nnc3ccccc3c2=O)CC[C@H]1C(=O)c1ccc(OCCC2CCOCC2)cc1 | cell-free assay | competition with immobilised ligand | 1 µM | 83 |
| CC1CCCN1c1nccc(-c2cnn3ncccc23)n1 (stereo not drawn) | binding |  | 1 µM | 82 |
| C[C@@H](c1ccc(-n2cnc3c(N)ncnc32)cc1)N1CCc2nn(C)c(Cc3ccccc3)c2C1=O | binding | competition with immobilised ligand | 0.1 µM | 30 |
